Measured values as given in ChEMBL document CHEMBL4368873, “Novel O-methyl goniofufurone and 7-epi-goniofufurone derivatives: synthesis, in vitro cytotoxicity and SAR analysis” (Medchemcomm, 2018).
pIC50: −log10 of the molar value. Active and inactive are the calls of the source. The calls are words filed in the database; no cut-off is given here.

Experiments:
K562 [1] = experiment: Cytotoxicity against human K562 cells assessed as inhibition of cell growth after 72 hrs by MTT assay; assay type: functional, cell-based; details: K562, 72 h
HL-60 = experiment: Cytotoxicity against human HL60 cells assessed as inhibition of cell growth after 72 hrs by MTT assay; assay type: functional, cell-based; details: HL-60, 72 h
Summary of the method: (§1)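 Exponentially growing cells were exposed 72 h to compounds diluted from a 10 mM DMSO stock into serum-free medium. Growth was read by colorimetric MTT. Leukaemia/lymphoma lines (K562, HL-60, Jurkat, Raji) were grown in RPMI 1640; MCF-7, MDA-MB 231, HeLa, A549 and normal MRC-5 fibroblasts in DMEM; 37 °C, 5% CO2.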

Jurkat = experiment: Cytotoxicity against human Jurkat cells assessed as inhibition of cell growth after 72 hrs by MTT assay; assay type: functional, cell-based; summary of the method: as §1
Raji = experiment: Cytotoxicity against human Raji cells assessed as inhibition of cell growth after 72 hrs by MTT assay; assay type: functional, cell-based
MCF7 = experiment: Cytotoxicity against human MCF7 cells assessed as inhibition of cell growth after 72 hrs by MTT assay; assay type: functional, cell-based; details: MCF7, 72 h; summary of the method: as §1
MDA-MB-231 [2] = experiment: Cytotoxicity against human MDA-MB-231 cells assessed as inhibition of cell growth after 72 hrs by MTT assay; assay type: functional, cell-based; details: MDA-MB-231, 72 h
HeLa = experiment: Cytotoxicity against human HeLa cells assessed as inhibition of cell growth after 72 hrs by MTT assay; assay type: functional, cell-based
A549 [3] = experiment: Cytotoxicity against human A549 cells assessed as inhibition of cell growth after 72 hrs by MTT assay; assay type: functional, cell-based; details: A549, 72 h
MRC5 = experiment: Cytotoxicity against human MRC5 cells assessed as inhibition of cell growth after 72 hrs by MTT assay; assay type: cell-based; details: MRC5, 72 h
K562 [4] = experiment: Cell cycle arrest in human K562 cells assessed as accumulation at sub-G1 phase at IC50 after 72 hrs by propidium iodide staining based flow cytometry (reference value: 1.84%); assay type: functional
K562 [5] = experiment: Cell cycle arrest in human K562 cells assessed as accumulation at G0/G1 phase at IC50 after 72 hrs by propidium iodide staining based flow cytometry (reference value: 47.51%); assay type: functional
K562 [6] = experiment: Cell cycle arrest in human K562 cells assessed as accumulation at S phase at IC50 after 72 hrs by propidium iodide staining based flow cytometry (reference value: 26.52%); assay type: functional
K562 [7] = experiment: Cell cycle arrest in human K562 cells assessed as accumulation at G2/M phase at IC50 after 72 hrs by propidium iodide staining based flow cytometry (reference value: 24.13%); assay type: functional
K562 [8] = experiment: Induction of apoptosis in human K562 cells assessed as apoptotic cells at IC50 after 72 hrs by Annexin V-FITC/propidium iodide staining based flow cytometry relative to control; assay type: functional
Summary of the method: (§2)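 K562 cells seeded at 5 × 10⁵ per well, treated 72 h at each compound's IC₅₀ level. Viability was checked by trypan blue exclusion. Viable cells were double-stained with Annexin V-FITC and propidium iodide and analysed by flow cytometry. Results are given as specific apoptosis or specific necrosis (%) relative to untreated cells.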

K562 [9] = experiment: Induction of apoptosis in human K562 cells assessed as necrotic cells at IC50 after 72 hrs by Annexin V-FITC/propidium iodide staining based flow cytometry relative to control; assay type: functional; summary of the method: as §2
K562 [10] = experiment: Down regulation of Bcl-2 expression in human K562 cells at IC50 measured after 72 hrs by Western blot analysis; assay type: functional, cell-based
K562 [11] = experiment: Up regulation of Bax expression in human K562 cells at IC50 measured after 72 hrs by Western blot analysis; assay type: functional, cell-based
K562 [12] = experiment: Up regulation of cleaved PARP expression in human K562 cells at IC50 measured after 72 hrs by Western blot analysis; assay type: functional, cell-based
K562 [13] = experiment: Up regulation of Bcl-2 expression in human K562 cells at IC50 measured after 72 hrs by Western blot analysis; assay type: functional, cell-based
MDA-MB-231 [14] = experiment: Potency index, ratio of doxorubicin IC50 to test compound IC50 for human MDA-MB-231 cells; assay type: functional
A549 [15] = experiment: Potency index, ratio of doxorubicin IC50 to test compound IC50 for human A549 cells; assay type: functional
K562 [16] = experiment: Down regulation of Bax expression in human K562 cells at IC50 measured after 72 hrs by Western blot analysis; assay type: functional, cell-based
K562 [17] = experiment: Cell cycle arrest in human K562 cells assessed as increase in accumulation at sub-G1 phase at IC50 after 72 hrs by propidium iodide staining based flow cytometry relative to control; assay type: functional
K562 [18] = experiment: Up regulation of Caspase-3 precursor expression in human K562 cells at IC50 measured after 72 hrs by Western blot analysis; assay type: functional, cell-based
K562 [19] = experiment: Up regulation of active Caspase-3 expression in human K562 cells at IC50 measured after 72 hrs by Western blot analysis; assay type: functional, cell-based

SMILES | pIC50 (K562 [1]) | pIC50 (HL-60) | pIC50 (Jurkat) | pIC50 (Raji) | pIC50 (MCF7) | pIC50 (MDA-MB-231 [2]) | pIC50 (HeLa) | pIC50 (A549 [3]) | pIC50 (MRC5) | Activity (K562 [4]) [%] | Activity (K562 [5]) [%] | Activity (K562 [6]) [%] | Activity (K562 [7]) [%] | Activity (K562 [8]) [%] | Activity (K562 [9]) [%] | Activity (K562 [10]) | Activity (K562 [11]) | Activity (K562 [12]) | Activity (K562 [13]) | fold change (FC) (K562 [17]) | further results
CO[C@@H]1[C@H]2OC(=O)C[C@H]2O[C@@H]1[C@H](O)c1ccccc1 | 5.27 | 4.60 | 4.60 | 5.06 | 5.39 | 4.54 | 5.06 | 4.63 | < 4.00 | 1.82 | 47.34 | 26.52 | 24.32 | 2.69 | -0.54 | Active | Active | Active |  |  | 
O=C1C[C@H]2O[C@H]([C@H](O)c3ccccc3)[C@H](O)[C@H]2O1 |  | < 4.00 |  |  |  | 4.12 |  |  | < 4.00 | 2.16 | 52.47 | 21.03 | 24.34 | -0.36 | -0.31 |  | Active | Active | Active |  | 
CO[C@H](c1ccccc1)[C@H]1O[C@@H]2CC(=O)O[C@@H]2[C@H]1O | 5.10 | 5.53 | 4.81 | 4.81 | < 4.00 | 7.19 | 5.25 | 5.58 | < 4.00 | 2.4 | 52.09 | 20.61 | 24.89 | -0.27 | -0.5 | Active |  | Active |  |  | Ratio IC50 (MDA-MB-231 [14]): 1.5; Ratio IC50 (A549 [15]): 2; Activity (K562 [16]): Active
CO[C@@H]1[C@H]2OC(=O)C[C@H]2O[C@@H]1[C@H](OC)c1ccccc1 | 4.83 | 5.66 | 5.63 | 4.91 | < 4.00 | 5.87 | 4.25 | 4.58 | < 4.00 | 6.36 | 44.86 | 20.48 | 28.3 | 4.32 | 0.11 |  | Active | Active | Active | 3.5 | Activity (K562 [18]): Active; Activity (K562 [19]): Active
CO[C@@H]1[C@H]2OC(=O)C[C@H]2O[C@@H]1C(O)(c1ccccc1)c1ccccc1 | 4.54 | 5.63 | 5.01 | 4.72 | 4.94 | 4.29 | 4.90 | 4.82 | < 4.00 | 10.13 | 43.35 | 17.77 | 28.75 | 33.41 | 8.73 |  | Active | Active | Active | 5.5 | Activity (K562 [18]): Active; Activity (K562 [19]): Active
CO[C@@H](c1ccccc1)[C@H]1O[C@@H]2CC(=O)O[C@@H]2[C@H]1O | 4.94 | 5.79 | 4.90 | 4.68 | < 4.00 | 6.89 | 5.07 | 5.27 | < 4.00 | 6.03 | 53.39 | 19.68 | 20.9 | 11.17 | 0.55 | Active |  | Active |  | 3 | Activity (K562 [16]): Active
CO[C@@H]1[C@H]2OC(=O)C[C@H]2O[C@@H]1C(=O)c1ccccc1 | 4.65 | 4.95 | 5.05 | 4.59 | 5.46 | 4.39 | 5.19 | 5.59 | < 4.00 | 1.33 | 45.46 | 23.68 | 29.53 | 2.1 | -0.59 |  | Active | Active | Active |  | Ratio IC50 (A549 [15]): 2; Activity (K562 [18]): Active
CO[C@@H]1[C@H]2OC(=O)C[C@H]2O[C@@H]1[C@@H](OC)c1ccccc1 | 5.03 | 5.36 | 5.77 | 4.98 | < 4.00 | 5.58 | 4.05 | 4.60 | 4.06 | 2.4 | 48.59 | 22.66 | 26.35 | 1.7 | -0.44 |  | Active | Active | Active |  | Activity (K562 [18]): Active
CO[C@@H]1[C@H]2OC(=O)C[C@H]2O[C@@H]1[C@@H](O)c1ccccc1 | 5.07 | 4.72 | 4.81 | 4.91 | 4.90 | 4.45 | 4.96 | 4.42 | < 4.00 | 28.67 | 35.04 | 15.08 | 21.21 | 55.48 | 2.57 | Active |  | Active |  | 15.5 | Activity (K562 [16]): Active
